Measurements of several laboratories.
Technique: competition with immobilised ligand
JAK2 JH1: Tyrosine-protein kinase JAK2, JH1 (JAK2, Homo sapiens, UniProt O60674)

CNC(=O)Nc1ccc2c(c1)[C@@]1(CC2)OC(=O)N(CC(=O)N(Cc2ccc(F)cc2)[C@@H](C)C(F)(F)F)C1=O  remaining binding (JAK2 JH1; cell-free assay; 1 µM): 100%
FC(F)(F)Oc1cccc(-c2cnc3ccc(-c4ccncc4)nn23)c1  remaining binding (JAK2 JH1; cell-free assay; 5 µM): 56%
O=C(NS(=O)(=O)c1ccc(NCC2CCOCC2)c([N+](=O)[O-])c1)c1ccc(N2CCN(Cc3ccc(C(F)(F)F)cc3-c3ccc(Cl)cc3)CC2)cc1Oc1cnc2[nH]ccc2c1  remaining binding (JAK2 JH1; cell-free assay; 1 µM): 90%
Cc1cnn2ncc(-c3ccnc(N(C)C)n3)c2c1  remaining binding (JAK2 JH1; cell-free assay; 1 µM): 93%
COc1cnc(Nc2cccc(S(N)(=O)=O)c2)nc1N1CCN(c2ccccc2)C(=O)C1  remaining binding (JAK2 JH1; binding; 1 µM): 6.1%
COc1ccc2c(O[C@@H]3C[C@H]4C(=O)N[C@]5(C(=O)O)CC5/C=C\CCCCC[C@H](NC(=O)OC5CCCC5)C(=O)N4C3)cc(-c3csc(NC(=O)C(C)C)n3)nc2c1C (stereo partly drawn)  remaining binding (JAK2 JH1; cell-free assay; 1 µM): 64%
CN(C)c1nccc(-c2cnc3ncccn23)n1  remaining binding (JAK2 JH1; cell-free assay; 1 µM): 80%
COc1ncc2cc3ccccc3nc2c1C#N  remaining binding (JAK2 JH1; cell-free assay; 5 µM): 88%
O=C(Nc1cccnn1)N1CCC(=Cc2cccc(Oc3ccc(C(F)(F)F)cn3)c2)CC1  remaining binding (JAK2 JH1; cell-free assay; 1 µM): 100%
Cc1cnc(Nc2ccc(C(=O)N3CCC(N4CCCC4)CC3)cc2)nc1-c1cc2ccccc2s1  remaining binding (JAK2 JH1; binding; 1 µM): 0%
O=C(NCC1CCOCC1)c1n[nH]cc1NC(=O)c1c(F)cccc1F  remaining binding (JAK2 JH1; binding; 1 µM): 85%
C[C@@H]1CN(c2ccc3ncc(-c4ccc5[nH]nc(C6CC6)c5c4)n3n2)C[C@H](C)O1  remaining binding (Tyrosine-protein kinase JAK2 (JAK2, Homo sapiens, UniProt O60674); binding; 50 nM): 100%
CCc1ccccc1C(=O)Nc1n[nH]c2c(C)c(F)c(C3C(C#N)=C(C)N(C)C(C)=C3C#N)cc12  remaining binding (JAK2 JH1; cell-free assay; 1 µM): 100%
O=C(c1ccc(Nc2nccc(-c3cc4ccccc4s3)n2)cc1)N1CCC(N2CCCC2)CC1  remaining binding (JAK2 JH1; binding; 1 µM): 0.1%
c1cncc(-c2cccc(Nc3nccc(NC4CCCCC4)n3)c2)c1  remaining binding (JAK2 JH1; binding; 10 µM): 0.05%
O=C(c1ccc(Nc2ncc(Cl)c(-c3cc4ccccc4s3)n2)cc1)N1CCC(N2CCCC2)CC1  remaining binding (JAK2 JH1; binding; 1 µM): 0%
CC1CCCN1c1nccc(-c2cnn3ncccc23)n1 (stereo not drawn)  remaining binding (JAK2 JH1; cell-free assay; 1 µM): 98%
CC(=O)N1CCC(c2ccc(C(=O)NC3=NCCN3)cc2C(F)(F)F)CC1  remaining binding (JAK2 JH1; cell-free assay; 1 µM): 100%
